# TRPC4 potent: allosteric potentiators of mouse TRPC4 channel; B-score at 10 µM; HEK293 TRPC4beta/mu-opioid, DAMGO EC20, Fluo-4 Ca2+ flux; hits give high values; 0.42% of 310,000 active; Q9QUQ5; AID 2227;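 active = B-score of calcium response area above 5 SD of library B-scores, with initial fluorescence ratio within 5 SD of library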;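 note: B-score of integrated fluorescence ratio over time as area under calcium response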
# TRPC4 act: opens the mouse TRPC4 cation channel; B-score at 10 µM; Q9QUQ5; 0.49% of 310,000 active; HEK293 TRPC4beta/mu-opioid, Fluo4 calcium fluorescence; hits give high values; AID 2237;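 active = B-score above 5 SD of library B-scores, and initial fluorescence ratio not above library mean plus 5 SD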;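 note: positive B-score marks a calcium rise read as TRPC4 activation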
#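 Incubation: 45 min room-temperature Fluo4 loading, 110 s read / System: HEK293 cells stably co-expressing mouse TRPC4beta and mu-opioid receptor / Signal: Fluo4 fluorescence, kinetic / Control set: buffer (low) and maximal DAMGO (high) / Measure: integrated baseline-normalised fluorescence ratio, converted to per-well B score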
# TRPC6 inhibitor: inhibitors of mouse TRPC6 channel; B-score at 10 µM; HEK293-TRPC6, membrane potential dye, ACh-evoked depolarization; hits give low values; AID 2553; 1.1% of 310,000 active; Q61143;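 active = B-score under library mean minus 3 SD, initial fluorescence not abnormally high, positive integrated signal ratio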;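 note: B-score derived from integrated fluorescence ratio over the kinetic read; more negative B-score means stronger inhibition of depolarization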
# TRPC6 act: activates the mouse TRPC6 cation channel | 0.13% of 310,000 active | Q61143 | HEK293-TRPC6 membrane potential dye fluorescence; hits give high values | B-score at 10 µM;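 active = B-score of the integrated fluorescence ratio above library mean plus 3 SD, and starting fluorescence ratio within library mean plus 5 SD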;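 note: higher score means more depolarization so channel activation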
# TRPC4 block: TRPC4 (mouse) channel inhibition; HEK293 TRPC4beta/mu-opioid, DAMGO-evoked Fluo4 calcium flux; hits give low values; B-score at 10 µM; 0.39% of 300,000 active;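 active = B-score over 3 SD under the library average, no early fluorescence shift, positive overall ratio signal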
#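 material = TRPC4beta/mu-opioid receptor HEK293 cell line | probe or stimulus = sequential submaximal and maximal DAMGO stimulation | compound dosing = one concentration per compound | measured by = Fluo4 Ca2+ flux fluorescence | evaluation = integrated fluorescence ratio relative to baseline, converted to per-well B score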
# TRPC4 spec 2: mouse TRPC4 off-target activity of TRPC6 inhibitors, second screen | shares compounds with TRPC6 inhibitor | HEK293 TRPC4/MOR, membrane potential dye fluorescence; channel activated by saturating DAMGO dose | inhibition, % at 10 µM | 42% of 920 active | AID 2776;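 active = compounds whose fluorescence signal differed from control wells by over 3 SD, either direction, in both duplicate plates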
# TRPC4 spec: tests whether TRPC6 inhibitors also affect mouse TRPC4; shares compounds with TRPC6 inhibitor; HEK293 TRPC4/mu-opioid, membrane potential fluorescence; activity change, negative = inhibition, % at 10 µM; 61% of 920 active;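 active = rise or fall in signal beyond 3 SD of buffer-only wells in both replicate plates, either sign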;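 note: integrated kinetic ratio of fluorescence range over baseline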
# HEK293 MPD ctr 2-1: parental HEK293 nonspecific activity of TRPC6 inhibitors, second screen; shares compounds with TRPC6 inhibitor; parental HEK293 membrane potential dye fluorescence; maximal acetylcholine challenge after compound addition; signal change vs control, % at 10 µM; 31% of 920 active;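 active = membrane potential signal moving either way by over 3 SD of the maximum-effect control, in both duplicate plates, meaning non-specific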
# HEK293 MPD ctr-1: counter-screen for TRPC6 inhibitors: effect in parental HEK293 cells; 60% of 920 active; parental HEK293 membrane potential dye fluorescence; membrane potential signal change, % at 10 µM; shares compounds with TRPC6 inhibitor;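 active = membrane potential signal shifting up or down by more than 3 SD of buffer-only wells, on both duplicate plates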
# HEK293 MPD ctr-2: parental HEK293 nonspecific activity of TRPC6 modulators | shares compounds with TRPC6 inhibitor | membrane potential dye fluorescence | membrane potential signal change, % at 10 µM | 51% of 2,400 active | AID 488924;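 active = membrane potential signal moves up or down beyond 5 SD from buffer-only wells, on both duplicate plates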
# HEK293 MPD ctr 2-2: second counter-screen for TRPC6 modulators: effect in parental HEK293 cells. shares compounds with TRPC6 inhibitor. membrane potential dye fluorescence; after compound, maximal acetylcholine stimulation. inhibition, % at 10 µM. 14% of 2,400 active;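 active = membrane potential signal drops by more than 5 SD from the mean control signal, in both duplicate plates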;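 note: plate controls were acetylcholine ECmax control wells for no effect and buffer only wells for full effect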
# TRPC4 ctr mod: selectivity of TRPC6 modulators against mouse TRPC4 | shares compounds with TRPC6 inhibitor | HEK293 TRPC4/mu-opioid, membrane potential fluorescence | percent change from control (negative = decrease, positive = increase), % at 10 µM | 69% of 2,400 active;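 active = membrane potential signal moved up or down beyond 5 SD of buffer control wells, in both duplicate plates, actives on both sides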;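 note: plate controls were assay buffer wells for no effect and DAMGO maximal-effect wells for full effect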
# TRPC4/MOR inh 2: mouse TRPC4 off-target activity of TRPC6 modulators, second screen; shares compounds with TRPC6 inhibitor; HEK293 TRPC4/mu-opioid, membrane potential dye fluorescence; stimulated with maximal-effect DAMGO; inhibition, % at 10 µM; 55% of 2,400 active;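 active = drop in membrane potential signal beyond 5 SD of the control wells in both duplicate plates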;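 note: TRPC4 counter screen for TRPC6 hits run under conditions tuned for TRPC6 not TRPC4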
# TRPC6 block conf: mouse TRPC6 inhibitor confirmation; shares compounds with TRPC6 inhibitor; HEK293-TRPC6, membrane potential dye, ACh-evoked depolarization; inhibition, % at 10 µM; 43% of 3,300 active;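 active = fluorescence ratio falls more than 5 SD below the full-stimulation control mean, in both duplicate runs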;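 note: integrated fluorescence ratio of peak minus minimum over baseline after agonist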
# TRPC6 act confirm: confirmation of mouse TRPC6 activators | shares compounds with TRPC6 inhibitor | HEK293-TRPC6 membrane potential dye fluorescence, FDSS | activation, % at 10 µM | 11% of 2,800 active | AID 488961;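 active = ratio signal rise beyond 5 SD above unstimulated control wells' mean, seen in both duplicate runs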;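 note: plate controls were buffer EC0 wells for no effect and acetylcholine ECmax response for full effect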
# * = called active by the depositor; i = inactive; x = not tested or not shown. In the library only some 2.3% were active in any assay of this set; here they are far more common.
SMILES,TRPC4 potent,TRPC4 act,TRPC6 inhibitor,TRPC6 act,TRPC4 block,HEK293 MPD ctr-2,HEK293 MPD ctr 2-2,TRPC4 ctr mod,TRPC4/MOR inh 2,TRPC6 block conf,TRPC6 act confirm,others
CN1CCN(CC(=O)Nc2c(C(=O)c3ccccc3)oc3ccccc23)CC1,i,i,i,i,i,x,x,x,x,x,x,
COc1ccccc1C(=O)NC(=O)COC(=O)c1ccc(Cl)nc1,i,i,i,i,i,x,x,x,x,x,x,
COc1cccc(OC)c1C(=O)Nc1cccc(-n2cnnn2)c1,i,i,i,i,i,x,x,x,x,x,x,
CCCOc1ccc(NC(=O)CC2C(=O)N(CC)C(=S)N2CCNC(C)=O)cc1 (centres undefined),i,i,i,i,i,x,x,x,x,x,x,
COc1ccc(-c2noc(N3CCC(C(=O)NCCCN4CCCCC4)CC3)n2)cc1,i,i,i,i,i,x,x,x,x,x,x,
COc1ccc(-c2csc(NC(=O)c3ccccc3NS(=O)(=O)c3ccc(F)c(F)c3)n2)cc1,i,i,-5.3*,i,i,i,i,-15%*,56%*,64%*,i,
COc1ccc(N2CCc3c(C)nc4c(OC)cc(OC)cc4c32)c(OC)c1,i,i,i,i,i,x,x,x,x,x,x,
COc1ccc(CNC(=O)C2=CCN(S(=O)(=O)c3ccc(C)cc3)CC2)cc1,i,i,i,i,i,x,x,x,x,x,x,
CC(C)Cc1csc(NC(=O)c2ccccc2Cl)c1C(=O)O,i,i,i,i,i,x,x,x,x,x,x,
CCN(CC)CC#CCC(C)(c1ccccc1)c1ccccc1,i,i,-5*,i,i,142%*,i,36%*,i,i,x,
c1ccc(-c2cn(-c3ccccc3)c3ncnc(N4CCCCC4)c23)cc1,i,i,i,i,i,x,x,x,x,x,x,
O=C(COc1ccc(Br)cc1CNC1CCCCC1)NCCc1ccccc1,i,i,-5.1*,i,i,212%*,i,41%*,62%*,i,x,
Cc1cccn2c(=O)c3cc(C(=O)NCCc4ccccc4)c(=N)n(CCCn4ccnc4)c3nc12,i,i,-6.2*,i,i,i,100%*,i,i,i,i,
CC[N+](C)(C)CCN(Cc1ccc(Cl)cc1)c1ccccn1,i,i,-6.4*,i,i,i,i,i,i,i,i,
CC(=O)N(c1nnc(-c2cccc(C)c2)s1)C1CCCC1,i,i,i,i,i,x,x,x,x,x,x,
O=C(O)c1ccc(-c2ccc(/C=c3/sc4nc5ccccc5n4c3=O)o2)cc1Cl,15*,58*,i,32*,i,560%*,i,112%*,i,i,82%*,
CCOC(=O)c1sc2nc(C)nc(NCc3ccc(F)cc3)c2c1C,i,i,i,i,i,x,x,x,x,x,x,
CCOC(=O)C1=C(C)NC(C)=C(C(=O)OCC)C1c1sccc1C,i,i,-5.4*,i,i,i,i,i,40%*,i,i,
Cc1cc(N2CCN(C)CC2)nc(N2CCOCC2)n1,i,i,-5.7*,i,i,-246%*,i,-44%*,31%*,i,i,
COc1ccc(OC)c(C2C(C(=O)c3cccs3)=C(O)C(=O)N2CCN2CCOCC2)c1 (centres undefined),i,i,i,i,i,x,x,x,x,x,x,
CC(=O)NNC(=S)NC(=O)C(c1ccccc1)c1ccccc1,i,i,i,i,i,x,x,x,x,x,x,
CCOc1ccc(N=Cc2ccc3ccccc3c2)cc1,i,i,i,i,i,x,x,x,x,x,x,
CCOc1ccccc1CSc1nc2ccccc2[nH]1,i,i,-5.8*,i,i,i,i,i,i,i,i,
Cc1ccc(-c2nn(-c3cccc(F)c3)cc2CNCc2cccnc2)o1,i,121*,-5.7*,i,i,i,i,41%*,85%*,i,i,
O=C(CN(Cc1ccco1)C(=O)CNS(=O)(=O)c1ccc(F)cc1)NCCc1ccccc1,i,i,-5.3*,i,i,i,i,12%*,i,i,i,
SMILES,TRPC4 potent,TRPC4 act,TRPC6 inhibitor,TRPC6 act,TRPC4 block,HEK293 MPD ctr-2,HEK293 MPD ctr 2-2,TRPC4 ctr mod,TRPC4/MOR inh 2,TRPC6 block conf,TRPC6 act confirm,others
COc1cc(/C=C2\C(=N)N3N=C(S(C)(=O)=O)SC3=NC2=O)ccc1OC(=O)c1ccco1,i,i,i,i,i,x,x,x,x,x,x,
O=C(COC(=O)c1cc[n+]([O-])cc1)Nc1ccc([N+](=O)[O-])cc1Cl,i,i,-8.9*,i,i,-314%*,i,-52%*,62%*,44%*,i,
NS(=O)(=O)c1cc(C(=O)NC2CCSc3ccccc32)ccc1Cl (centres undefined),i,i,i,13*,i,122%*,i,32%*,i,i,70%*,
COc1ccc(C(C(=O)NC2CCCC2)N(Cc2cccnc2)C(=O)c2snc(C(N)=O)c2N)cc1 (centres undefined),i,i,i,i,i,x,x,x,x,x,x,
O=C(Nc1cc(C(F)(F)F)ccc1-n1cnc2ccccc21)c1ccccc1,i,i,-5.3*,i,i,106%*,i,19%*,i,47%*,x,
COc1ccc(CCn2c(=N)c(C(=O)NCC3CCCO3)cc3c(=O)n4ccccc4nc32)cc1 (centres undefined),i,i,-5.8*,i,i,-82%*,i,-22%*,60%*,58%*,i,
